Measurements published in ChEMBL document CHEMBL1153892 (Bioorg Med Chem, 2009).
Activity calls are given as the source filed them. The rule behind the calls is not given here.

Columns and labels:
A2780 [1] = test: Antiproliferative activity against human A2780 cells after 2 days by alamar-blue assay; format: functional, cell-based; details: A2780, 48 h
[2] = target: T1, Dual specificity protein phosphatase 6 (Rattus norvegicus, UniProt Q64346); test: Inhibition of histidine-tagged rat recombinant MKP3 catalytic domain expressed in Escherichia coli BL21(DE3)
T1 sequence (Q64346 whole entry): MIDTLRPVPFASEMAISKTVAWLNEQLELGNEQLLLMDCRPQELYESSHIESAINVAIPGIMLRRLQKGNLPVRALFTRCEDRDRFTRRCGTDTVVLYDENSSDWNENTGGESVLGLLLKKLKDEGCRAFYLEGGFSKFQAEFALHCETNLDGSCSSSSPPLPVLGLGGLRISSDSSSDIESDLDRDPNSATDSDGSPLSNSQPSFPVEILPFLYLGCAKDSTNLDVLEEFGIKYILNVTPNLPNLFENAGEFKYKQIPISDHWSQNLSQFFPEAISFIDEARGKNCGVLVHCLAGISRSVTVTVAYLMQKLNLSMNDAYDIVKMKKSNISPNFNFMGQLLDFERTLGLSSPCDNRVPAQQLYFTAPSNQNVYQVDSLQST
Procedure, shortened: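 Recombinant MKP-3 was expressed from a bacterial plasmid. Phosphatase activity was read from O-methyl fluorescein phosphate hydrolysis in a 25 μL final mixture, incubated 20 or 60 min at ambient temperature. Product fluorescence was read at excitation 485 nm and emission 530 nm. IC50 came from at least six inhibitor concentrations.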

[3] = target: T2, M-phase inducer phosphatase 2 (Homo sapiens, UniProt P30305); test: Inhibition of histidine-tagged human recombinant Cdc25B catalytic domain expressed in Escherichia coli
T2 sequence (P30305 whole entry): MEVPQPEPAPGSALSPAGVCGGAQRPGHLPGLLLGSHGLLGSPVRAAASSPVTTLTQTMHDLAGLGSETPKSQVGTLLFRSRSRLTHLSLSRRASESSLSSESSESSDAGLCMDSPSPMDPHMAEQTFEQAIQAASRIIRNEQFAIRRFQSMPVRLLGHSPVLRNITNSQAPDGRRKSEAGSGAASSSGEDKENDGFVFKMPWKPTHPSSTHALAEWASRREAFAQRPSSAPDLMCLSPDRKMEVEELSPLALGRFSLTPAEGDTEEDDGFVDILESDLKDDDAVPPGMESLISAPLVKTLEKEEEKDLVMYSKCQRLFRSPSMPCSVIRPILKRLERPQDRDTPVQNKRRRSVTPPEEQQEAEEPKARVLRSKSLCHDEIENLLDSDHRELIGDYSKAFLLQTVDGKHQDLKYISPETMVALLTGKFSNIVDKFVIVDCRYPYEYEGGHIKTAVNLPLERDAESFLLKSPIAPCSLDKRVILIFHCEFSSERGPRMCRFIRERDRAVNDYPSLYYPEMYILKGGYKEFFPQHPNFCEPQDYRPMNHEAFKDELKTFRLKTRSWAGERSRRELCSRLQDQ

[4] = target: T3, Dual specificity protein phosphatase 1 (Mus musculus, UniProt P28563); test: Inhibition of histidine-tagged mouse MKP1 catalytic domain expressed in […]
T3 sequence (P28563 whole entry): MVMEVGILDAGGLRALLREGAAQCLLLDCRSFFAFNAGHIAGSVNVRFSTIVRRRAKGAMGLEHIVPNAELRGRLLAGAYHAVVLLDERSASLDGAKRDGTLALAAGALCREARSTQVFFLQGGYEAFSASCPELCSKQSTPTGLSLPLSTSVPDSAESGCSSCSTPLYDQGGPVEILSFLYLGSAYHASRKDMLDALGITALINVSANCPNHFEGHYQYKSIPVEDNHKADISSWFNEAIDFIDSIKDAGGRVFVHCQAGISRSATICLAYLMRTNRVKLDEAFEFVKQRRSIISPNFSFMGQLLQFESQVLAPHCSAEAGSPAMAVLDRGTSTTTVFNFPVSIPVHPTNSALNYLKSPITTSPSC

[5] = target: T2, M-phase inducer phosphatase 2; test: Inhibition of histidine-tagged full length human Cdc25B expressed in Escherichia coli
Procedure, shortened: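 His6-tagged full-length enzyme purified from E. coli on Ni-NTA resin. Substrate is O-methyl fluorescein phosphate. Buffer is 30 mM Tris pH 8.5, 75 mM NaCl, 1 mM EDTA, 0.033% BSA and 1 mM DTT (final). Incubation runs 20 or 60 min at ambient temperature. Fluorescence is read at ex 485 / em 530 nm. IC50 comes from at least six concentrations.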

A2780 [6] = test: Antiproliferative activity against human A2780 cells assessed as growth inhibition after 2 days by microscopic analysis; format: functional, cell-based

Row | SMILES | IC50 (A2780 [1]) [µM] | IC50 [2] [µM] | IC50 [3] [µM] | IC50 [4] [µM] | IC50 [5] [µM] | Activity (A2780 [6])
1 | O=C1C=CC(=O)C=C1 [BENZOQUINONE] | 7.8 | > 50 | > 50 | > 50 |  | 
2 | O=C1C=CC(=O)c2cc3c(cc21)CCCC3 |  | > 50 | 9.53 | 21.8 |  | 
3 | O=C1C2=C(C(=O)c3c(O)cccc31)S(=O)(=O)CCN2 | 2.1 | > 50 | 0.88 | 33.8 |  | 
4 | CCOC1=CC(=O)C(=O)c2ccccc21 | 0.37 | 1.35 | 0.27 | 0.82 |  | 
5 | O=C1C=CC(=O)c2ccccc21 [NAPHTHOQUINONE] | 2.3 | 19.8 | 2.76 | 8.45 |  | 
6 | O=C1C=CC(=O)c2c(O)ccc(O)c21 [NAPHTHAZALIN] |  | 6.9 | 1 | 9.37 |  | 
7 | CC1=CC(=O)c2ccccc2C1=O [MENADIONE] | 2.6 | 20.5 | 3.38 | 24 |  | 
8 | O=C1C=CC(=O)c2c(O)cccc21 [JUGLONE] | 1.4 | 12.4 | 1.98 | 13 |  | 
9 | O=C1C2=C(C(=O)c3ccccc31)S(=O)(=O)CCN2 | 4.3 | 42.6 | 0.94 | 17.8 |  | 
10 | C[C@@]12CCCc3coc(c31)C(=O)c1cc3c(cc12)C(=O)C1=C(NCCS1(=O)=O)C3=O [ADOCIAQUINONE B] |  | 1.53 | 0.11 | 1.1 | 0.08 | 
11 | O=C1c2cc3c(cc2C(=O)C2OC12)CCCC3 (stereo not given) |  | 49.9 | 22.3 | > 50 |  | 
12 | O=C1C2=C(C(=O)c3cc4c(cc31)CCCC4)S(=O)(=O)CCN2 |  | > 50 | 2.3 | 38.7 |  | 
13 | O=C1C=C(NCCO)C(=O)c2ccccc21 | 64 | > 50 | > 50 | > 50 |  | 
14 | CC1=C(NCCO)C(=O)c2ccccc2C1=O |  | > 50 | > 50 | > 50 |  | Active
15 | O=C1c2ccccc2C(=O)c2ccccc21 [ANTHRAQUINONE] |  | > 50 | 9.51 | > 50 |  | 
